Test [1] has as its system MDA-MB-231. The test is described as follows: Antiproliferative activity against human MDA-MB-231 cells at 1 uM after 48 to 72 hrs by MTT assay relative to control. It is filed as functional. In a few lines:
(§1)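 Single-concentration screen in the MTT proliferation assay: log-phase cells seeded and allowed to adhere, exposed to compound at 1 µM for 48 h or 72 h, MTT added for 2-3 h, formazan dissolved in DMSO; percent inhibition versus control.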

Test [2] concerns Raji. The test is described as follows: Antiproliferative activity against human Raji cells at 1 uM after 48 to 72 hrs by MTT assay relative to control. It is filed as functional. The method in brief: as §1
The subject of test [3] is Raji. As to the kind of experiment: Antiproliferative activity against human Raji cells after 48 to 72 hrs by MTT assay. It is filed as functional, cell-based. In a few lines: (§2)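 Cells in log phase seeded and allowed to adhere, then exposed to graded compound concentrations for 48 h or 72 h; MTT added for a further 2-3 h, formazan dissolved in DMSO. IC50 taken from dose-response curves; mean ± SD of at least three independent experiments.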

The subject of test [4] is NCI-H460. The test is described as follows: Antiproliferative activity against human H460 cells at 1 uM after 48 to 72 hrs by MTT assay relative to control. The class given is functional. The method in brief:
as §1

Test [5] concerns MCF7. As to the kind of experiment: Antiproliferative activity against human MCF7 cells at 1 uM after 48 to 72 hrs by MTT assay relative to control. The class given is functional. In a few lines: as §1
The test system of test [6] is NCI-H460. The test is described as follows: Antiproliferative activity against human H460 cells after 48 to 72 hrs by MTT assay. The class given is functional, cell-based. In a few lines:
as §2

Test [7] has as its system MCF7. The test is described as follows: Antiproliferative activity against human MCF7 cells after 48 to 72 hrs by MTT assay. It is filed as functional, cell-based. In a few lines:
as §2

The nature of test [8]: Resistance index, ratio of IC50 for human A2780T cells to IC50 for human A2780S cells. The class given is functional.
Test [9] concerns A549/TR. The test is described as follows: Antiproliferative activity against human A549/TR cells after 48 to 72 hrs by MTT assay. The class given is functional, cell-based. The method in brief:
as §2

The nature of test [10]: Resistance index, ratio of IC50 for human A549/TR cells to IC50 for human A549 cells. It is filed as functional.
Test [11] relates to A2780S. As to the kind of experiment: Antiproliferative activity against human A2780S cells after 48 to 72 hrs by MTT assay. It is filed as functional, cell-based. In a few lines:
as §2

The subject of test [12] is A2780/Taxol. As to the kind of experiment: Antiproliferative activity against human A2780T cells after 48 to 72 hrs by MTT assay. It is filed as functional, cell-based. The method in brief:
as §2

Molecules are shown by their SMILES.

With `O=C(N/N=C/c1cccc(OCc2ccccc2Cl)c1)c1cc2c(cn1)[nH]c1ccccc12`, the inhibition at 1 µM in test [1] was 28.6%; in [2], 56.3%; in [4], 45.4%; in test [5] it was 36.2%. The IC50 in test [3] was 3.02 µM; in [6], 1.27 µM; in test [7] it was 2.32 µM.

In the case of `O=C(N/N=C/c1cccc(OCc2ccc(Br)cc2)c1)c1cc2c(cn1)[nH]c1ccccc12`, the inhibition at 1 µM in test [1] came out at 31.8%; in [2] it was 58.7%; in [4], 52.8%; in test [5], 50.4%. Further, the IC50 in [3] was 6.74 µM; in [6], 2.42 µM; in test [7], 7.22 µM.

On to `CN(Cc1ccccc1)Cc1nnc(-c2cc3c(cn2)[nH]c2ccccc23)o1`, for which the inhibition at 1 µM was -3.26% in [1], 16.3% in test [2], 3.74% in [4] and -1.84% in test [5].

As for `COc1ccc(/C=N/NC(=O)c2cc3c(cn2)[nH]c2ccccc23)cc1OCc1ccccc1`, the inhibition at 1 µM in test [1] was 22.2%; in test [2] it was 25.8%; in test [4] it was 20.7%; in test [5] it was -6.31%.

Consider `O=Cc1ccc(OCc2nnc(-c3cc4c(cn3)[nH]c3ccccc34)o2)cc1`, for which the inhibition at 1 µM in test [1] was 2.98%; in test [2], 9.17%; in test [4], 6.63%; in [5] it was -2.52%.

For `O=C(N/N=C/c1cccc(OCc2ccc(F)cc2)c1)c1cc2c(cn1)[nH]c1ccccc12`, the inhibition at 1 µM in test [1] came to 27.2%; in test [2], 48%; in [4], 29.7%; in [5], 23.6%.

With `N#Cc1ccccc1COc1cccc(/C=N/NC(=O)c2cc3c(cn2)[nH]c2ccccc23)c1`, the inhibition at 1 µM in test [1] is 20.7%; in test [2] it was 37.4%; in test [4], 15.5%; in test [5] it was 15.1%.

Consider `O=Cc1cccc(OCc2nnc(-c3cc4c(cn3)[nH]c3ccccc34)o2)c1`, for which the inhibition at 1 µM was 9.83% in test [1], 17.7% in [2], 13.9% in test [4] and 26.8% in test [5].

For `O=C(N/N=C/c1cccc(OCc2ccc(Cl)cc2)c1)c1cc2c(cn1)[nH]c1ccccc12`, the inhibition at 1 µM in [1] is 30.7%; in test [2] it was 56.7%; in [4], 40.4%; in test [5] it was 24.3%. The results for the IC50 in test [3], in test [6] and in test [7] were 5.02 µM, 5.02 µM and 8.62 µM, respectively.

As to `c1ccc(OCc2nnc(-c3cc4c(cn3)[nH]c3ccccc34)o2)cc1`, the inhibition at 1 µM in [1] is 7.42%; in [2], 1.69%; in test [4], 4.84%; in [5] it was -5.47%.

Consider `O=C(N/N=C/c1cccc(O)c1)c1cc2c(cn1)[nH]c1ccccc12`, for which the inhibition at 1 µM in [1] is 8.13%; in [2], 9.69%; in test [4], 5.08%; in test [5], -13.8%.

As for `N#Cc1cccc(COc2cccc(/C=N/NC(=O)c3cc4c(cn3)[nH]c3ccccc34)c2)c1`, the inhibition at 1 µM in [1] was determined as 21.9%; in test [2], 24.1%; in test [4], 12.8%; in test [5], 17.9%.

Take `O=C(N/N=C/c1cccc(OCc2ccccc2)c1)c1cc2c(cn1)[nH]c1ccccc12`: the inhibition at 1 µM in test [1] was 25.6%; in [2], 50.2%; in test [4], 29.7%; in test [5], 23.1%. For the same compound, the IC50 in test [3] worked out at 2.62 µM; in test [6], 6.52 µM; in test [7], 3.56 µM.

As for `O=C(N/N=C/c1cccc(OCc2cccc(Cl)c2)c1)c1cc2c(cn1)[nH]c1ccccc12`, the inhibition at 1 µM in [1] worked out at 15.6%; in test [2], 48.2%; in test [4] it was 31.9%; in [5], 22.4%.

Consider `O=C(N/N=C/c1c[nH]c2ccccc12)c1cc2c(cn1)[nH]c1ccccc12`, for which the inhibition at 1 µM is 7.1% in test [1], 8.66% in test [2], 16.2% in test [4] and 6.31% in test [5].

As for `Cc1ccc(COc2cccc(/C=N/NC(=O)c3cc4c(cn3)[nH]c3ccccc34)c2)cc1`, the inhibition at 1 µM in test [1] turned out to be 28.7%; in test [2] it was 45%; in test [4] it was 29.2%; in [5], 53.5%. For the same compound, the concentration for half-maximal inhibition (IC50) amounted to 4.06 µM in test [3], 2.18 µM in test [6] and 5.24 µM in [7].

With `O=C(N/N=C/c1cccc(OCc2ccccc2F)c1)c1cc2c(cn1)[nH]c1ccccc12`, the inhibition at 1 µM in test [1] worked out at 24.7%; in test [2], 54.3%; in test [4], 43.2%; in test [5], 46.2%. In addition, the IC50 stood at 2.94 µM in [3], 1.36 µM in test [6] and 6.5 µM in test [7].

In the case of `Cc1cccc(COc2cccc(/C=N/NC(=O)c3cc4c(cn3)[nH]c3ccccc34)c2)c1`, the inhibition at 1 µM came to 22.7% in test [1], 33.2% in test [2], 27.4% in test [4] and 26.3% in test [5].

`COc1ccc(COc2cccc(/C=N/NC(=O)c3cc4c(cn3)[nH]c3ccccc34)c2)cc1`: the inhibition at 1 µM is 23.6% in [1], 52% in [2], 38.6% in test [4] and 37% in test [5]. Also, the results for the IC50 in [3], in test [6] and in test [7] were 2.34 µM, 2.84 µM and 9.37 µM, respectively.

In the case of `C/C(=N\NC(=O)c1cccc(S(=O)(=O)N2CCOCC2)c1)c1cc(Cl)ccc1O`, the inhibition at 1 µM in test [1] amounted to 41.3%; in test [2], 51.7%; in test [4] it was 43.2%; in test [5], 59.3%. In addition, the IC50 in [3] amounted to 0.98 µM; in test [6] it was 0.47 µM; in [7] it was 0.62 µM.

As to `Cc1ccccc1COc1cccc(/C=N/NC(=O)c2cc3c(cn2)[nH]c2ccccc23)c1`, the inhibition at 1 µM in test [1] worked out at 24.8%; in [2] it was 36%; in [4] it was 29.4%; in test [5] it was 18.2%.

As for `O=C(N/N=C/c1ccc2ccccc2c1)c1cc2c(cn1)[nH]c1ccccc12`, the inhibition at 1 µM in [1] was found to be 21.8%; in test [2], 51.8%; in test [4], 40.7%; in [5], 35.7%. Further, the IC50 in test [3] is 2.04 µM; in test [6] it was 5.71 µM; in test [7] it was 14.9 µM.

Regarding `COC(=O)c1ccc(COc2cccc(/C=N/NC(=O)c3cc4c(cn3)[nH]c3ccccc34)c2)cc1`, the inhibition at 1 µM is 31.8% in test [1], 63.8% in [2], 25.9% in test [4] and 56.4% in test [5]. For the same compound, the IC50 in [3] came to 3.88 µM; in [6], 1.17 µM; in test [7] it was 1.64 µM.

Take `O=C(N/N=C/c1cccc(OCc2cccc(F)c2)c1)c1cc2c(cn1)[nH]c1ccccc12`: the inhibition at 1 µM in [1] stood at 16.5%; in test [2], 40.4%; in test [4], 21.7%; in [5] it was 17.1%.

`O=C(N/N=C/c1cccc(OCc2ccc(C(F)(F)F)cc2)c1)c1cc2c(cn1)[nH]c1ccccc12`: the inhibition at 1 µM was 24.4% in [1], 51.2% in test [2], 23.4% in test [4] and 38.4% in test [5]. Besides, the results for the 50% inhibitory concentration (IC50) in test [3], in test [6] and in test [7] were 2.04 µM, 7.49 µM and 6.6 µM, respectively.

Regarding `O=C(N/N=C/c1cccc(Oc2ccccc2)c1)c1cc2c(cn1)[nH]c1ccccc12`, the inhibition at 1 µM is 6.76% in test [1], 2.06% in test [2], 22.1% in [4] and -18.6% in [5].

As for `O=C(N/N=C/c1ccc(-c2ccccc2)cc1)c1cc2c(cn1)[nH]c1ccccc12`, the inhibition at 1 µM in test [1] is 29.3%; in test [2], 62.5%; in test [4] it was 44.3%; in test [5], 36.6%. Moreover, the IC50 in test [3] worked out at 1.04 µM; in [6], 3.64 µM; in test [7], 4.56 µM.

On to `COc1cc2c(c(OC)c1OC)-c1ccc(OC)c(=O)cc1[C@@H](NC(C)=O)CC2` [COLCHICINE], for which the entries for the “Ratio IC50” value in test [8] and in test [10] were 1630.02 and 60.41, respectively. Besides, the concentration for half-maximal inhibition (IC50) in test [9] worked out at 0.167 µM; in [11], 0.0219 µM; in test [12] it was 35.6 µM.

`O=C(N/N=C/c1cccc(OCc2ccc([N+](=O)[O-])cc2)c1)c1cc2c(cn1)[nH]c1ccccc12`: the inhibition at 1 µM in test [1] stood at 20.2%; in test [2], 56.7%; in test [4], 38.4%; in test [5], 32.8%. For the same compound, the results for the half-maximal inhibitory concentration (IC50) in test [3], in [6] and in [7] were 3.02 µM, 1.04 µM and 8.3 µM, respectively.
